Assay [1] concerns the target Human immunodeficiency virus type 1 reverse transcriptase (Human immunodeficiency virus 1, UniProt Q72547). Put plainly: Concentration required to inhibit the HIV-1 reverse transcriptase activity by 50%. In outline:
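Purified recombinant HIV-1 RT, RNA-dependent polymerase activity. Substrate: [³H]dGTP, […] (1 Ci/mmol). Reaction 30 min at 37 °C, then acid-insoluble radioactivity counted on glass-fibre filters.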

Assay [2] has as its system MT4. Put plainly: Concentration required to achieve 50% protection of MT-4 cells from HIV-1-induced cytopathogenicity. In kind it is functional, cell-based. The conditions noted are these: Homo sapiens. The method in brief:
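MT-4 cells (1×10^4/well) exposed to test compound dilutions (DMSO stock 200 mM, diluted in medium), then infected with HIV-1 IIIB at 100 CCID50/well; 4-day incubation at 37 °C; viable cells counted by MTT; EC50 is the dose giving 50% protection from virus-induced cytopathicity; means of at least two separate experiments.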
Background: Cytopathic effects are the visible damage that an infection or toxin causes in cultured cells.

The test system of assay [3] is MT4. Put plainly: Selectivity index measured as the ratio of CC50 / EC50. Format: functional. The method in brief: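 Selectivity index: CC50 in mock-infected MT-4 cells divided by EC50 against HIV-1 IIIB cytopathicity in MT-4 cells, both from MTT read-out after 4-day culture.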
In assay [4] the test system is MT4. Put plainly: Cytotoxicity against mock-infected MT-4 cells. In kind it is functional. Particulars: Homo sapiens. In outline: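 Mock-infected MT-4 cells (1×10^4/well) incubated 4 days at 37 °C alongside the antiviral assay with serial compound dilutions (from 200 mM DMSO stock); viability read by MTT; CC50 is the dose lowering viability of mock-infected cells by 50%; means of at least two separate experiments.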

Structures are written as SMILES.

By IC50 is commonly meant the concentration at which inhibition is half-maximal. Read a low IC50 as greater potency in that assay. Usually EC50 stands for the concentration that produces a half-maximal response. High values mean a need for much substance, low ones an effect from little substance. By CC50 is commonly meant the concentration at which the toxic effect on the cells reaches its halfway point. Turning to `CCC(C)Sc1nc(O)cc(Cc2c(Cl)cccc2Cl)n1` (stereo not given), in assay [1], the IC50 was 100 nM. The compound further registered an EC50 in the assay with MT4 [2] of 140 nM. Moreover, in the assay with MT4 [3], the Selectivity index is recorded as >1428 SI. The cytotoxic concentration (CC50) in the assay with MT4 [4] was > 200000 nM.
In the same order, the values of `CCC(C)Sc1nc(O)cc(Cc2ccccc2F)n1` (stereo not given) are 300 nM, 260 nM, 769 SI and 200000 nM.
`CCCCSc1nc(O)cc(Cc2c(Cl)cccc2Cl)n1` displayed a half-inhibitory concentration (IC50) in assay [1] of 500 nM. Moreover, a half-maximal response in the assay on MT4 [2] (EC50) required 440 nM. Further, the Selectivity index in the assay on MT4 [3] was >454 SI. Further, the 50% cytotoxic concentration (CC50) in the assay on MT4 [4] was > 200000 nM.
Consider `CSc1nc(O)cc(Cc2c(Cl)cccc2Cl)n1`, for which, in assay [1], the IC50 came to 3000 nM. Also, in the assay on MT4 [2], the EC50 came out at 3200 nM. The Selectivity index in the assay on MT4 [3] is listed as >62 SI. The CC50 in the assay on MT4 [4] was > 200000 nM.
As to `CC(C)Sc1nc(O)cc(Cc2c(Cl)cccc2Cl)n1`, the midpoint of inhibition in assay [1], the IC50, lay at 1500 nM. The EC50 in the assay on MT4 [2] came to 1900 nM. Further, the Selectivity index in the assay with MT4 [3] was >105 SI. Further, in the assay with MT4 [4], the CC50 was > 200000 nM.
The matching figures for `CC(C)CSc1nc(O)cc(Cc2c(Cl)cccc2Cl)n1`: 600 nM, 450 nM, >444 SI and > 200000 nM.
`CCCCSc1nc(O)c(C)c(Cc2c(Cl)cccc2Cl)n1` had an IC50 in assay [1] of 1150 nM. In the assay with MT4 [2], this compound showed a 50% effective concentration (EC50) of 1100 nM. Also, the Selectivity index in the assay with MT4 [3] is listed as >171 SI. In the assay with MT4 [4], the CC50 is > 200000 nM.
In the same order, the values of `Cc1c(O)nc(SCC(C)C)nc1Cc1c(F)cccc1F` are 90 nM, 100 nM, 1640 SI and 164000 nM.
In the same order, the values of `CCC(C)Sc1nc(O)cc(Cc2cccc([N+](=O)[O-])c2)n1` (stereo not given) are 300 nM, 400 nM, 392 SI and 157000 nM.
In the same order, the values of `Cc1c(O)nc(SC2CCCC2)nc1Cc1c(Cl)cccc1Cl` are 1700 nM, 1800 nM, >111 SI and > 200000 nM.
In assay [1], `CCC(C)Sc1nc(O)c(C)c(Cc2c(Cl)cccc2Cl)n1` (stereo not given) had an IC50 of 60 nM. This compound yielded an EC50 in the assay with MT4 [2] of 50 nM. The Selectivity index with MT4 [3] is listed as >4000 SI. Besides, the cytotoxic concentration (CC50) in the assay with MT4 [4] is > 200000 nM.
The matching figures for `CCC(C)Sc1nc(O)c(C)c(Cc2cccc(F)c2)n1` (stereo not given): 1500 nM, 1200 nM, >166 SI and > 200000 nM.
Consider `O=c1cc(Cc2c(F)cccc2F)nc(SC2CCCC2)[nH]1`, for which the 50% inhibitory concentration (IC50) in assay [1] was 80 nM. In addition, in the assay with MT4 [2], the midpoint of the response, the EC50, lay at 80 nM. In addition, in the assay with MT4 [3], the Selectivity index was >2500 SI. Also, in the assay with MT4 [4], the CC50 is > 200000 nM.
`CCC(C)Sc1nc(O)c(C)c(Cc2ccc(F)cc2)n1` (stereo not given) gave an IC50 in assay [1] of 13000 nM. Further, the EC50 in the assay with MT4 [2] stood at 11000 nM. Also, the Selectivity index with MT4 [3] came to 9.5 SI. Moreover, the CC50 with MT4 [4] worked out at 105000 nM.
In the same order, the values of `CCC(C)Sc1nc(O)cc(Cc2ccc([N+](=O)[O-])cc2)n1` (stereo not given) are 1200 nM, 1500 nM, 101 SI and 151000 nM.
As to `CCC(C)Sc1nc(O)cc(Cc2ccc(Cl)cc2)n1` (stereo not given), half-maximal inhibition in assay [1] (IC50) required 4800 nM. In addition, a half-maximal effect in the assay on MT4 [2] (EC50) was put at 5000 nM. For the same compound, in the assay with MT4 [3], the Selectivity index came out at 24 SI. For the same compound, it took 120000 nM to reach half-maximal cytotoxicity with MT4 [4] (CC50).
As for `Cc1c(O)nc(SC(C)C)nc1Cc1c(Cl)cccc1Cl`, in assay [1], inhibition was half-maximal at 1150 nM (IC50). The EC50 in the assay on MT4 [2] was 1300 nM. Also, the Selectivity index in the assay with MT4 [3] is >154 SI. Besides, in the assay with MT4 [4], the half-maximal cytotoxic concentration (CC50) was > 200000 nM.
In assay [1], `CCC(C)Sc1nc(O)c(C)c(Cc2cccc(Cl)c2)n1` (stereo not given) came in with an IC50 of 900 nM. This compound also registered a half-maximal effective concentration (EC50) in the assay with MT4 [2] of 960 nM. Also, the Selectivity index in the assay with MT4 [3] is >208 SI. In addition, the 50% cytotoxic concentration (CC50) with MT4 [4] is > 200000 nM.
In the same order, the values of `CCC(C)Sc1nc(O)cc(Cc2cccc(F)c2)n1` (stereo not given) are 600 nM, 700 nM, >286 SI and > 200000 nM.
In the same order, the values of `Cc1c(O)nc(SC2CCCCC2)nc1Cc1c(Cl)cccc1Cl` are 4900 nM, 22000 nM, >9 SI and > 200000 nM.
Compound `CCC(C)Sc1nc(O)cc(Cc2ccccc2[N+](=O)[O-])n1` (stereo not given) came in with an IC50 in assay [1] of 300 nM. In the assay with MT4 [2], this compound came in with a concentration for a half-maximal effect (EC50) of 250 nM. Also, the Selectivity index in the assay with MT4 [3] was >800 SI. The CC50 in the assay with MT4 [4] is > 200000 nM.
The matching figures for `CC(C)CSc1nc(O)cc(Cc2c(F)cccc2F)n1`: 200 nM, 140 nM, 1300 SI and 182000 nM.
Turning to `CCC(C)Sc1nc(O)c(C)c(Cc2ccccc2F)n1` (stereo not given), the half-maximal inhibitory concentration (IC50) in assay [1] is 410 nM. The compound further yielded an EC50 in the assay on MT4 [2] of 410 nM. In addition, in the assay on MT4 [3], the Selectivity index is 341 SI. Further, in the assay on MT4 [4], the CC50 stood at 140000 nM.
On to `CCC(C)Sc1nc(O)c(C)c(Cc2cccc([N+](=O)[O-])c2)n1` (stereo not given), for which the IC50 in assay [1] was 400 nM. Also, in the assay on MT4 [2], the EC50 came out at 350 nM. Besides, the Selectivity index with MT4 [3] is >571 SI. Further, the CC50 in the assay on MT4 [4] is > 200000 nM.
`CCC(C)Sc1nc(O)cc(Cc2ccc(F)cc2)n1` (stereo not given) returned an IC50 in assay [1] of 7400 nM. The same compound gave a 50% effective concentration (EC50) with MT4 [2] of 8700 nM. In the assay with MT4 [3], the Selectivity index came to 23 SI. Besides, the cytotoxic concentration (CC50) in the assay on MT4 [4] was > 200000 nM.
In the same order, the values of `CCC(C)Sc1nc(O)cc(Cc2cccc(Cl)c2)n1` (stereo not given) are 1900 nM, 2000 nM, 58 SI and 116000 nM.
For `Cc1c(Cc2c(F)cccc2F)nc(SC(C)C)[nH]c1=O`, half-maximal inhibition in assay [1] (IC50) required 50 nM. Also, in the assay on MT4 [2], the response was half-maximal at 50 nM (EC50). Besides, the Selectivity index with MT4 [3] is recorded as >4000 SI. The CC50 in the assay with MT4 [4] is > 200000 nM.
On to `CCC(C)Sc1nc(O)cc(Cc2c(F)cccc2F)n1` (stereo not given), for which inhibition in assay [1] was half-maximal at 50 nM (IC50). The response with MT4 [2] was half-maximal at 40 nM (EC50). In addition, the Selectivity index in the assay on MT4 [3] is reported as >5000 SI. Also, the CC50 in the assay on MT4 [4] is > 200000 nM.
In the same order, the values of `CC(C)Sc1nc(Cc2c(F)cccc2F)cc(=O)[nH]1` are 50 nM, 50 nM, >4000 SI and > 200000 nM.
In assay [1], `CCOCn1c(Cc2ccccc2)c(C(C)C)c(=O)[nH]c1=O` [EMIVIRINE] yielded an IC50 of 40 nM. Further, the EC50 in the assay on MT4 [2] stood at 30 nM. For the same compound, in the assay on MT4 [3], the Selectivity index was determined as 6666 SI. It took 200000 nM to reach half-maximal cytotoxicity in the assay on MT4 [4] (CC50).
